Published values pooled from the literature.
Lines come from different studies, so protocols differ.
Target: Mitogen-activated protein kinase kinase kinase 1 (MAP3K1, Homo sapiens, UniProt Q13233)

CN(C)c1nccc(-c2cnn3ncccc23)n1
remaining binding (binding; 1 µM): 91%

CO[C@@H](C)c1c(Nc2ccc([C@H](N(C)C(=O)C3CCS(=O)(=O)CC3)C(F)(F)F)cc2)cnc2cc(Cl)nn12
remaining binding (cell-free assay; competition with immobilised ligand; 1 µM): 100%

COc1cnc(Nc2cccc(S(N)(=O)=O)c2)nc1N1CCN(c2ccccc2)C(=O)C1
remaining binding (binding; competition with immobilised ligand; 1 µM): 96%

CCN1CCN(Cc2ccc(C(=O)Nc3ccc(C)c(Oc4ccc5c(c4)CC(=O)N5)c3)cc2C(F)(F)F)CC1
remaining binding (binding; competition with immobilised ligand; 1 µM): 100%

COc1ncc2cc3ccccc3nc2c1C#N
remaining binding (cell-free assay; competition with immobilised ligand; 5 µM): 99%

C[C@H]1CCN(c2nccc(-c3cnn4ncccc34)n2)C1
remaining binding (binding; 1 µM): 83%

CNC(=O)Nc1ccc2c(c1)CC[C@@]21OC(=O)N(CC(=O)N(Cc2ccc(F)cc2)[C@@H](C)C(F)(F)F)C1=O
remaining binding (cell-free assay; competition with immobilised ligand; 1 µM): 68%

CNC(=O)[C@@H]1CC[C@@H](n2c(-c3ccc4cnccc4c3)nc3ccc(C(=O)NCc4cccc(C(N)=O)c4)cc32)C1
remaining binding (binding; competition with immobilised ligand; 1 µM): 95%

CN(C)c1nccc(-c2cnc3ncccn23)n1
remaining binding (binding; 1 µM): 100%

Cc1cc(-n2nc(Cc3cc(F)cc(C(F)(F)F)c3)nc2C)ccc1C(N)=O
remaining binding (cell-free assay; competition with immobilised ligand; 1 µM): 100%

Cc1cnn2ncc(-c3ccnc(N(C)C)n3)c2c1
remaining binding (binding; 1 µM): 91%

O=C(NCCCN1CCOCC1)c1ccc(Nc2nccc(-c3cc4ccccc4s3)n2)cc1
remaining binding (binding; competition with immobilised ligand; 1 µM): 92%

N[C@H]1CCN(c2nccc(-c3cnn4ncccc34)n2)C1
remaining binding (binding; 1 µM): 98%

CSc1cccnc1N1CCN(Cc2nc3ccccc3[nH]2)CC1
remaining binding (cell-free assay; competition with immobilised ligand; 1 µM): 70%

O=C(NCC1CCOCC1)c1n[nH]cc1NC(=O)c1c(F)cccc1F
remaining binding (binding; competition with immobilised ligand; 1 µM): 75%

c1cncc(-c2cccc(Nc3nccc(NC4CCCCC4)n3)c2)c1
remaining binding (binding; competition with immobilised ligand; 10 µM): 79%

O=C(c1ccc(Nc2ncc(Cl)c(-c3ccc(Cl)s3)n2)cc1)N1CCC(N2CCCC2)CC1
remaining binding (binding; competition with immobilised ligand; 1 µM): 90%

CCCOc1ccc([C@@H]2[C@@H](C(=O)O)[C@H](c3ccc4c(c3)OCO4)CN2CC(=O)Nc2c(CC)cccc2CC)cc1
remaining binding (cell-free assay; competition with immobilised ligand; 1 µM): 80%

CN(C)c1ncc(F)c(-c2cnn3ncccc23)n1
remaining binding (binding; 1 µM): 80%

O=C(c1ccc(Nc2nccc(-c3cc4ccccc4s3)n2)cc1)N1CCC(N2CCCC2)CC1
remaining binding (binding; competition with immobilised ligand; 1 µM): 98%

F[C@@H]1CCN(c2nccc(-c3cnn4ncccc34)n2)C1
remaining binding (binding; 1 µM): 100%

C[C@H](NC(=O)c1cnc2n1[C@](C)(Cc1ccc(C#N)cc1)C(=O)N2c1cc(Cl)c(F)c(Cl)c1)C(=O)NC1(c2ccccn2)CC1
remaining binding (cell-free assay; competition with immobilised ligand; 1 µM): 100%
